Experimental data: PubChem BioAssay AID1019 (Sanford-Burnham Center for Chemical Genomics, 2008)
Screen size: about 190,000 compounds; fewer than 10 were called active.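 The calls were made as follows: active = over 50% inhibition of intestinal alkaline phosphatase at 20 µM in the single-dose screen; inactive = the rest.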 These entries were drawn from the full list.

system: alkaline phosphatase, intestinal [Bos taurus]; assay: bovine intestinal alkaline phosphatase inhibitors, primary screen, selectivity assay for TNAP inhibitor project, biochemical, bovine IAP, CDP-star luminescence (AID 1019); details: purified bovine IAP, 30 min, at 20 µM, stronger effect = higher value
In short: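 Assay system – bovine IAP enzyme · Quantity – bovine IAP at 1/65,000,000 final dilution · Detection – CDP-star luminescence signal · Times – 30 min reaction at room temperature · Also added – CDP-star substrate at 30 µM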

inhibition, inactive:
CC(C)C(=O)Nc1ccc2oc(=O)ccc2c1 7%
CCOC(=O)/C(C#N)=C/c1ccc(N2CCCCC2)cc1 11.8%
CC(C)(c1ccccc1)c1ccc(OCCN)cc1 14.7%
COC(=O)Cc1ccc(NC(=S)NCc2ccco2)cc1 4%
COc1ccc(/C=N/N=C2/C(=O)Nc3ccccc32)cc1O 5%
COc1cc(NS(=O)(=O)c2ccc(NC(=O)CN3C(=O)c4ccccc4C3=O)cc2)ncn1 3.8%
CN(C)CCN=c1cc(-c2ccccc2)oc2ccc(Cl)cc12 -8.9%
CC(C)(C)NC(=O)c1ccc(Cn2cc(C(F)(F)F)ccc2=O)cc1 4.3%
Oc1ccc(N2CCN(C(=S)NCc3ccccc3)CC2)cc1 6.1%
CCCCN(CC)CCCNC(=O)c1ccc(CSc2nc3ccncc3[nH]2)cc1 -24%
O=C(CCc1ccccc1)Nc1nn[nH]n1 5.5%
CC1CCCN(CC(O)COc2ccc3c(c2)OCO3)C1 (stereo not given) 3.1%
Cc1ccccc1C1CC(c2cccs2)=NN1S(C)(=O)=O (stereo not given) 18.1%
CCN(c1ccccc1)S(=O)(=O)c1ccc2[nH]c(=O)[nH]c2c1 3.4%
O=S(=O)(NCCc1ccc(F)cc1)c1cccc2cccnc12 10.8%
COc1cc(/C=C/C(=O)OCC(=O)N2CCOCC2)ccc1OCC#N -7.3%
O=C(Cn1cnc2ccccc21)N/N=C/c1ccco1 -22.7%
CC1CC(C)CN(CCC(=O)Nc2ccc3c(c2)CCC3)C1 (stereo not given) -14.7%
O=C(COC(=O)/C=C/c1ccc(S(=O)(=O)N2CCCCCC2)cc1)NCc1ccccc1Cl 14.5%
CCCNC(=O)NC(=O)COC(=O)CC(NC(N)=O)c1ccc(Cl)cc1 (stereo not given) 7.6%
Cc1c(C=O)c2ccccc2n1CC(=O)O -6.7%
CCn1nc(C)c(CN2CCN(Cc3ccc(OC)c(C)c3C)C(CCO)C2)c1C (stereo not given) -4.7%
COc1ccc(C2CC(c3cccs3)Nc3nnnn32)cc1 (stereo not given) 16.6%
CCN(CC)C(=O)N(CC)Cc1ccccc1 -1.7%
Cc1ccc(Nc2c(F)c(F)c(F)c(F)c2C(=O)O)c(C)c1 1.3%
C=CCN(c1ccc(Cl)cc1)S(=O)(=O)c1cccc(C(=O)OCC(=O)N(C)C)c1 -6.8%
Cn1cc(-c2ccccc2)cc(C#N)c1=O -3.4%
CC(C)(C)n1ncc2c(=O)n(Cc3ccc(Cl)cc3)cnc21 -1.6%
CCCCCCCNc1nc(Cl)nc(NCCO)n1 -10.7%
CCOC(=O)C1(Cc2ccccc2C(F)(F)F)CCN(C(=O)c2cc(C)n(C)n2)CC1 -5.4%
CCN(CC)CCNc1nc(-c2ccc(OC(F)F)cc2)c(C)s1 -8.2%
O=C(Nc1cccc(F)c1)c1coc(=O)c(Br)c1 13.2%
COC(=O)c1ccc(C(=O)OC)c(NC(=S)N2CCN(c3ccc(F)cc3)CC2)c1 -5.9%
CC(NC(=O)CCC(=O)N1CCN(S(=O)(=O)c2ccc(Cl)cc2)CC1)c1ccccc1 (stereo not given) -56.8%
COc1cc(C(=S)NC2CCCCC2)ccc1O 5.4%
CCOc1ccc(NC(=S)NC(=O)/C=C/c2ccc(OC)cc2)c([N+](=O)[O-])c1 -34%
C=CCO/N=C/C1=C(O)C(C(=O)OC)C(C)(C)CC1=O (stereo not given) -21.8%
CC(NC(=O)CC1SC(N)=NC1=O)c1ccccc1 (stereo not given) -8.1%
C/C(=N\NC(=O)c1ccc(CSc2nc(C)cc(C)n2)cc1)C1CCCCC1 -2.1%
COc1ccc(OC)c(CNC(=O)c2cc(=O)[nH]c3ccc(S(=O)(=O)N4CCCC4)cc23)c1 9.9%
Cc1cccc(NC(=O)c2nnn(-c3cccc(C(F)(F)F)c3)c2N)c1 6.8%
CCOC(=O)N1CCN(C(=O)C2CCN(Cc3ccc(OC)cc3OC)CC2)CC1 3.5%
O=C(NCCc1ccccc1)C1CCN(S(=O)(=O)c2ccc(Br)s2)CC1 2.9%
CSc1nc2c(c(=O)[nH]1)C(c1cccc(Cl)c1Cl)CC(=O)N2 (stereo not given) -12.6%
Cc1ccc(CCC(=O)Nc2ncc(Cc3cc(Cl)ccc3Cl)s2)o1 5.3%
